ChEMBL document CHEMBL1147105, “In vitro and in vivo activities of PD 0305970 and PD 0326448, new bacterial gyrase/topoisomerase inhibitors with potent antibacterial activities versus multidrug-resistant gram-positive and fastidious organism groups” (2007)

Assays:
Type in all cases: functional
[1] = system: Enterococcus faecalis; experiment: Antibacterial activity against VanB-resistant Enterococcus faecalis
In short: (§1)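 Broth microdilution MIC per CLSI guidelines, incubated at 35°C. Cation-adjusted Mueller-Hinton broth for nonfastidious organisms and staphylococci. Streptococci tested in the same broth with 3% lysed horse blood. Anaerobes tested in supplemented Brucella broth inside an anaerobe chamber (5% CO2, 5% H2, 90% N2), read after 48 h. Strains were mainly recent clinical isolates with confirmed identity.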

[2] = system: Enterococcus faecalis; experiment: Antibacterial activity against beta-lactamase positive Enterococcus faecalis
In short: (§2)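 MIC by CLSI broth microdilution for nonfastidious organisms, in cation-adjusted Mueller-Hinton broth incubated at 35°C.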

[3] = system: Enterococcus faecium; experiment: Antibacterial activity against Enterococcus faecium; in short: as §1
[4] = system: Enterococcus casseliflavus; experiment: Antibacterial activity against Enterococcus casseliflavus
[5] = system: Enterococcus gallinarum; experiment: Antibacterial activity against Enterococcus gallinarum
[6] = system: Listeria monocytogenes; experiment: Antibacterial activity against Listeria monocytogenes
In short: (§3)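 Broth microdilution MIC following CLSI guidelines, in cation-adjusted Mueller-Hinton broth containing 3% lysed horse blood, incubated at 35°C. Clinical isolates with identity confirmed. Reported as MIC range, MIC50 and MIC90.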

[7] = system: Haemophilus influenzae; experiment: Antibacterial activity against beta-lactamase negative Haemophilus influenzae
In short: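 Broth microdilution MIC following CLSI guidelines, in Haemophilus test medium at 35°C.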

[8] = system: Citrobacter koseri; experiment: Antibacterial activity against Citrobacter diversus
In short: (§4)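 Broth microdilution MIC following CLSI guidelines, in cation-adjusted Mueller-Hinton broth, incubated at 35°C. Recent clinical isolates and reference strains, with identity confirmed by automated and standard microbiological methods. Results reported as MIC range, MIC50 and MIC90.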

[9] = system: Citrobacter freundii; experiment: Antibacterial activity against Citrobacter freundii; in short: as §4
[10] = system: Klebsiella aerogenes; experiment: Antibacterial activity against Enterobacter aerogenes; in short: as §4
[11] = system: Enterobacter cloacae; experiment: Antibacterial activity against Enterobacter cloacae; in short: as §4
[12] = system: Klebsiella pneumoniae; experiment: Antibacterial activity against Klebsiella pneumoniae; in short: as §4
[13] = system: Proteus mirabilis; experiment: Antibacterial activity against Proteus mirabilis; in short: as §4
[14] = system: Shigella flexneri; experiment: Antibacterial activity against Shigella flexneri; in short: as §4
[15] = system: Serratia marcescens; experiment: Antibacterial activity against Serratia marcescens; in short: as §4
[16] = system: Stenotrophomonas maltophilia; experiment: Antibacterial activity against Stenotrophomonas maltophilia; in short: as §4
[17] = system: Actinomyces sp.; experiment: Antibacterial activity against Actinomyces sp.
[18] = system: Fusobacterium sp.; experiment: Antibacterial activity against Fusobacterium sp.
In short: (§5)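 Anaerobic broth microdilution MIC following CLSI guidelines, in supplemented Brucella broth. Run in an anaerobe chamber under 5% CO2, 5% H2 and 90% N2 at 35°C, and read after 48 h. Reported as MIC range, MIC50 and MIC90.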

[19] = system: Clostridium perfringens; experiment: Antibacterial activity against Clostridium perfringens; in short: as §1
[20] = system: Fusobacterium necrophorum; experiment: Antibacterial activity against Fusobacterium necrophorum; in short: as §5
[21] = system: Bacteroides thetaiotaomicron; experiment: Antibacterial activity against Bacteroides thetaiotaomicron; in short: as §5
[22] = system: Staphylococcus aureus; experiment: Antibacterial activity against oxacillin-susceptible Staphylococcus aureus; in short: as §2
[23] = system: Staphylococcus aureus; experiment: Antibacterial activity against oxacillin-resistant Staphylococcus aureus; in short: as §1
[24] = system: Staphylococcus aureus; experiment: Antibacterial activity against vancomycin-intermediate Staphylococcus aureus; in short: as §1
[25] = system: Staphylococcus epidermidis; experiment: Antibacterial activity against oxacillin-susceptible Staphylococcus epidermidis; in short: as §2
[26] = system: Staphylococcus haemolyticus; experiment: Antibacterial activity against Staphylococcus haemolyticus; in short: as §3
[27] = system: Alloiococcus otitis; experiment: Antibacterial activity against Alloiococcus otitidis
In short: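 MIC by broth microdilution following CLSI guidelines, in cation-adjusted Mueller-Hinton broth with 3% lysed horse blood. Incubated at 35°C and read after 48 h. Reported as MIC range, MIC50 and MIC90.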

[28] = system: Streptococcus agalactiae; experiment: Antibacterial activity against Streptococcus agalactiae; in short: as §3
[29] = system: Streptococcus equinus; experiment: Antibacterial activity against Streptococcus bovis
In short: (§6)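 Broth microdilution MIC following CLSI guidelines, in cation-adjusted Mueller-Hinton broth with 3% lysed horse blood. Plates incubated at 35°C. Clinical isolates and reference strains, with identity confirmed by standard microbiological methods.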

[30] = system: Streptococcus sanguinis; experiment: Antibacterial activity against Streptococcus sanguis; in short: as §6
[31] = system: Streptococcus pneumoniae; experiment: Antibacterial activity against penicillin-resistant Streptococcus pneumoniae; in short: as §1
[32] = system: Enterococcus faecalis; experiment: Antibacterial activity against Enterococcus faecalis; in short: as §1
[33] = system: Prevotella bivia; experiment: Antibacterial activity against Prevotella bivia; in short: as §5
[34] = system: Prevotella buccae; experiment: Antibacterial activity against Prevotella buccae; conditions: Segatella buccae; in short: as §5
[35] = system: Prevotella corporis; experiment: Antibacterial activity against Prevotella corporis; in short: as §5
[36] = system: Prevotella melaninogenica; experiment: Antibacterial activity against Prevotella melaninogenica; in short: as §5
[37] = system: Streptococcus mitis; experiment: Antibacterial activity against Streptococcus mitis; in short: as §6
[38] = system: Staphylococcus aureus; experiment: Antibacterial efficacy against ciprofloxacin and methicillin-resistant Staphylococcus aureus SA2017 infected orally dosed CD1 mouse model
In short: (§7)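 Sepsis model in female CD1 mice (6–8 weeks, 18–22 g). Lethal i.p. challenge (0.5 ml) at ≥100 median lethal doses. Streptococci were given in Todd-Hewitt broth; other organisms were given with 20% hog gastric mucin. A single oral gavage dose (0.5 ml, in 0.5% methylcellulose) was given at the time of challenge. The PD50 (mg/kg) was calculated by probit analysis.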

[39] = system: Staphylococcus aureus; experiment: Antibacterial efficacy against methicillin-susceptible Staphylococcus aureus UC76 infected orally dosed CD1 mouse model; conditions: UC76, po; in short: as §7
[40] = system: Staphylococcus aureus; experiment: Antibacterial efficacy against methicillin-resistant Staphylococcus aureus SA1417 infected orally dosed CD1 mouse model; in short: as §7
[41] = system: Streptococcus pneumoniae; experiment: Antibacterial efficacy against Streptococcus pneumoniae SVI infected orally dosed CD1 mouse model; conditions: po, read-out: PD50; in short: as §7
[42] = system: Enterococcus faecalis; experiment: Antibacterial efficacy against Enterococcus faecalis MGH2 infected orally dosed CD1 mouse model; in short: as §7

C[C@H]1COc2c(N3CCN(C)CC3)c(F)cc3c(=O)c(C(=O)O)cn1c23.C[C@H]1COc2c(N3CCN(C)CC3)c(F)cc3c(=O)c(C(=O)O)cn1c23.O [LEVOFLOXACIN]
MIC50 [1]: 16 µg/mL
MIC90 [1]: 32 µg/mL
MIC [2]: 0.5 µg/mL
MIC50 [3]: 32 µg/mL
MIC90 [3]: 64 µg/mL
MIC50 [4]: 2 µg/mL
MIC90 [4]: 2 µg/mL
MIC50 [5]: 1 µg/mL
MIC90 [5]: 2 µg/mL
MIC50 [6]: 1 µg/mL
MIC90 [6]: 1 µg/mL
MIC50 [7]: 0.015 µg/mL
MIC90 [7]: 0.03 µg/mL
MIC50 [8]: 0.03 µg/mL
MIC90 [8]: 0.06 µg/mL
MIC50 [9]: 0.125 µg/mL
MIC90 [9]: 16 µg/mL
MIC50 [10]: 1 µg/mL
MIC90 [10]: 32 µg/mL
MIC50 [11]: 0.06 µg/mL
MIC90 [11]: 1 µg/mL
MIC50 [12]: 0.06 µg/mL
MIC90 [12]: 0.5 µg/mL
MIC50 [13]: 0.125 µg/mL
MIC90 [13]: 2 µg/mL
MIC50 [14]: 0.03 µg/mL
MIC90 [14]: 0.06 µg/mL
MIC50 [15]: 0.125 µg/mL
MIC90 [15]: 4 µg/mL
MIC50 [16]: 1 µg/mL
MIC90 [16]: 4 µg/mL
MIC [17]: 0.25 µg/mL
MIC [18]: 0.03 µg/mL
MIC90 [19]: 0.5 µg/mL
MIC [20]: 0.03 µg/mL
MIC50 [21]: 8 µg/mL
MIC90 [21]: 32 µg/mL
MIC50 [22]: 0.25 µg/mL
MIC90 [22]: 0.25 µg/mL
MIC50 [23]: 8 µg/mL
MIC90 [23]: 8 µg/mL
MIC [24]: 16 µg/mL
MIC [25]: 0.25 µg/mL
MIC50 [26]: 0.25 µg/mL
MIC90 [26]: 32 µg/mL
MIC50 [27]: 0.25 µg/mL
MIC90 [27]: 0.25 µg/mL
MIC50 [28]: 1 µg/mL
MIC90 [28]: 1 µg/mL
MIC50 [29]: 2 µg/mL
MIC90 [29]: 2 µg/mL
MIC50 [30]: 1 µg/mL
MIC90 [30]: 1 µg/mL
MIC50 [31]: 0.5 µg/mL
MIC90 [31]: 1 µg/mL
MIC50 [32]: 16 µg/mL
MIC90 [32]: 32 µg/mL
MIC50 [33]: 1 µg/mL
MIC90 [33]: 2 µg/mL
MIC50 [34]: 1 µg/mL
MIC90 [34]: 2 µg/mL
MIC50 [35]: 1 µg/mL
MIC90 [35]: 2 µg/mL
MIC50 [36]: 1 µg/mL
MIC90 [36]: 2 µg/mL
MIC50 [37]: 1 µg/mL
MIC90 [37]: 1 µg/mL
MIC [38]: 8 µg/mL
MIC [39]: 0.125 µg/mL
ED50 ([39]; read-out: PD50): 4.6 mg/kg
MIC [40]: 0.25 µg/mL
ED50 [41]: 69 mg/kg
MIC [42]: 1 µg/mL
